In data set [1] the target is toll-like receptor 4 (TLR4) (Homo sapiens, UniProt O00206). It counts as binding. To be noted: ELISA, result in words. The gist of the method: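 Antagonism of LPS–TLR4 binding measured by ELISA, read as optical density at 450 nm. Each sample was run as four parallel experiments, with OD reported as mean ± standard deviation. IC50 values were derived from dose–response curves.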

Another data set is described as follows: thermal stability assay. The data set is classed as physicochemical. As to conditions: heating experiments, 95 °C for 3 h.
For a further data set, the system named is carboxypeptidase Y. Nature of the data set: carboxypeptidase Y-treatment experiments. It counts as in vitro ADME. To be noted: 28 °C for 12 h, pH 6.0.

The text below walks through data of article PMC8480316 (Chemical Science, 2021).

Where a SMILES comes first, the peptide text is derived from it. Bridges are numbered along the chain shown (N, C = ends). The star is where a group is joined. βGlc = OC[C@H]1O[C@@H](*)[C@H](O)[C@@H](O)[C@@H]1O

Sequence of toll-like receptor 4 (TLR4) (O00206 24-839): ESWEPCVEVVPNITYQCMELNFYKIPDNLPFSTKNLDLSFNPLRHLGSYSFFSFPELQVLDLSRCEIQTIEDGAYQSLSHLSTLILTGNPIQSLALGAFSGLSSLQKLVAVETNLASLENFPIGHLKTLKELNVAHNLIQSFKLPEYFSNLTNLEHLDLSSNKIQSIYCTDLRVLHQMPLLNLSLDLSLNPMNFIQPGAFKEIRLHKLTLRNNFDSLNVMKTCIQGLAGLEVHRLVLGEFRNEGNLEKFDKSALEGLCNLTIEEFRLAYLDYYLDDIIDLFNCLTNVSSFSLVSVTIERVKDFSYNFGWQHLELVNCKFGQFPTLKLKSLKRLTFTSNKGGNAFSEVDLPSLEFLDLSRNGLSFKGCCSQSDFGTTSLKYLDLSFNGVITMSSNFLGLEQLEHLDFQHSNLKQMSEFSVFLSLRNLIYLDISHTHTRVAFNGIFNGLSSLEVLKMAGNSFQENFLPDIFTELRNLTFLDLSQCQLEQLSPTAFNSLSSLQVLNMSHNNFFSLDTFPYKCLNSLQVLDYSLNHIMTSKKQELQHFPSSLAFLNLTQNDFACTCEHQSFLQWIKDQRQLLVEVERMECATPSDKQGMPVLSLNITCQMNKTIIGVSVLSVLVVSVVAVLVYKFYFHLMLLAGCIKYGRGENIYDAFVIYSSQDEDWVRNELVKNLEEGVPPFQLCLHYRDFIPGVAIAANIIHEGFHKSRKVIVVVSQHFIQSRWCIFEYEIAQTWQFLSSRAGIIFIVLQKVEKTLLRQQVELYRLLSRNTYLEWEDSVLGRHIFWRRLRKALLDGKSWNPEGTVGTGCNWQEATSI
Sequence of toll-like receptor 4 (TLR4) (Q9Y6Y9 17-160 partner limits assumed): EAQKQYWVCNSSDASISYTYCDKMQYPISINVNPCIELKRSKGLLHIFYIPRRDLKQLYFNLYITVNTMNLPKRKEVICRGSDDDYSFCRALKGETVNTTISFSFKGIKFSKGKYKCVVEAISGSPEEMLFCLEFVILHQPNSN

Consider `CC[C@H](C)[C@@H]1NC(=O)[C@H](C(C)C)NC(=O)[C@H](C(C)C)NC(=O)[C@H](CC(C)C)NC(=O)C[C@@H](C(=O)N[C@@H](Cc2c[nH]c3ccccc23)C(=O)N[C@@H](CC(N)=O)C(=O)N[C@@H](C)C(=O)N2CCC[C@H]2C(=O)NCC(=O)N[C@@H](Cc2c[nH]c3ccccc23)C(=O)N[C@@H](Cc2ccc(O[C@@H]3O[C@H](CO)[C@@H](O)[C@H](O)[C@H]3O)cc2)C(=O)O)NC(=O)[C@H](C)NC(=O)[C@H](CCC(N)=O)NC(=O)[C@H](C(C)C)NC1=O` [compound 20, stlassin F15Y-I] (LVVIVQADWNAPGWY(βGlc)-OH; lactam N-8), for which the “antagonistic (inhibitory) activity against the binding of LPS to TLR4” value in data set [1] was “comparable inhibitory activities to stlassin (1)”. As for stlassin I4C [compound 21], the “antagonistic (inhibitory) activity against the binding of LPS to TLR4” value in data set [1] is “comparable inhibitory activities to stlassin (1)”. Regarding stlassin V2C/A11C [compound 18], in the data set “thermal stability assay”, the thermal stability entry is “similarly high stability to that of 1”. Besides, in the data set on carboxypeptidase Y, the proteolytic stability entry is on record as “similarly high stability to that of 1”.
